# Shown are actives, neighbours in structure and some others; about 4.9% of the full set was active somewhere.
# STAT3 act = STAT3 signaling activation | 190,000 compounds, 0.91% hits | activation (% of control), % at 5.6 µM | U3A cells, IL-6 STAT3-luciferase reporter, luminescence; 100% = signal with IL-6 EC80 alone;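 active means activation above the screen-wide mean of compound activation plus 3 SD, cut at about 130% in these data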
#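 Detection: reporter luminescence signal / Assay system: STAT1-lacking human U3A cells, STAT3 luciferase reporter / Incubation: compound pre-incubation 1 h before IL-6, then 6 h stimulation at 37 °C / Control set: IL-6-only high control / Read-out: % activation relative to IL-6 control / Probe or stimulus: Interleukin-6, 33 ng/mL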
# NF-kB expr up = raises NF-kB expression in human neuronal cells; NF-kB reporter expression; active compounds read high; AID 1239; 190,000 compounds, 1.6% hits; fold change at 12.5 µM; in the data active means fold change above about 3.3
# STAT3 inh = reduces IL-6 driven STAT3 reporter signal | U3A cells, IL-6 STAT3-luciferase reporter, luminescence; host cell line lacks STAT1 | inhibition, % at 5.5 µM | 190,000 compounds, 0.89% hits | AID 862;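 active means inhibition above the mean inhibition across all screened compounds plus 3 SD, cut at about 44% in these data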
# STAT1 activator = increases IFN-gamma driven STAT1 reporter signal | AID 932 | NIH 3T3 STAT1-luciferase reporter, luminescence; 100% = IFN-gamma alone, no compound | 200,000 compounds, 2.6% hits | activation (% of control), % at 5.5 µM;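 active means activation above the screen-wide mean activation plus 3 SD, cut at about 130% in these data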
# STAT1 blocker = inhibitors of IFN-gamma induced STAT1 signaling. AID 920. 200,000 compounds, 0.35% hits. inhibition, % at 5.5 µM. NIH 3T3 STAT1-luciferase reporter, luminescence;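 active means inhibition above a set limit, the mean inhibition across all tested compounds plus 3 SD, cut at about 34% in these data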
# APP 5'UTR act = APP 5'UTR luciferase reporter activation. SH-SY5Y APP 5'UTR luciferase reporter, luminescence; zero percent = DMSO vehicle wells. activation, % at 2 µM. 190,000 compounds, 1% hits;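 active means activation above a set limit, based on mean plus 3 SD of controls, cut at about 140% in these data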
# Hits are given with their value; n = inactive; x = no result shown.
SMILES,STAT3 act,NF-kB expr up,STAT3 inh,STAT1 activator,STAT1 blocker,APP 5'UTR act
Cc1cc(Cl)ccc1OCCCC(=O)NCCN1C(=O)S/C(=C\c2cccnc2)C1=O,n,n,n,n,n,n
Fc1cccc(/C=N/Nc2ccccn2)c1,n,n,n,138,n,n
Cn1nc(-c2ccc(Cl)cc2)c2cc(C(=O)N3CCCC3)sc21,n,n,n,n,n,n
Cc1ccc(NC(=O)c2ccc(CSc3nccc(C)n3)cc2)cc1,n,n,n,n,n,n
O=C(Nc1ccccc1)C1=C[C@H](c2ccc3c(c2)OCO3)C[C@H](OCCCCO)O1,x,n,x,n,n,n
O=C(CN(Cc1ccccc1)S(=O)(=O)c1ccccc1)N/N=C/c1ccccc1C(=O)O,n,n,n,n,n,n
CC(C)(C#CCN1CCCCC1)OCCOC(c1ccccc1)c1ccccc1,n,n,n,n,n,n
O=C(Nc1c2c(nn1-c1ccccc1)CSC2)c1ccc(N2C(=O)CCC2=O)cc1,n,n,n,n,n,n
CCOc1ccccc1NC(=O)C(Sc1ccccc1)c1ccccc1 (configuration not stated),n,n,n,n,n,n
CCC(=O)N1CCN(c2ccc(NC(=O)c3ccc([N+](=O)[O-])o3)cc2Cl)CC1,n,n,n,130,n,n
Oc1ccc(C=Nc2ccccc2-c2nc3ccccc3[nH]2)cc1,n,n,n,n,n,n
Cc1ccc(-c2csc(NC(=O)CN3C(=O)CCC3=O)n2)cc1,n,n,n,n,n,n
N#CC1(c2ccc(NC(=O)c3ccccc3)cc2)CCCC1,n,n,n,147,n,n
O=C(Nc1nccs1)c1ccc(S(=O)(=O)NCc2cccs2)cc1,n,n,n,n,n,n
Fc1ccc(Cn2ccc(-c3cnc(-c4ccccc4)s3)n2)cc1,n,n,n,131,n,n
CSc1cccc(NC(=O)c2cnccn2)c1,n,n,n,n,n,n
CSc1nnc(-c2cc3c(s2)-c2ccccc2CC3)o1,163.8,n,n,136.5,n,n
Cc1ccc(OCCn2cnc3c(N)ncnc32)cc1,n,n,n,129,n,n
CN(C)c1cccc(-c2nnc(SCCCC#N)o2)c1,n,n,n,n,n,153.7
CCOC(=O)C1(Cc2ccccc2C(F)(F)F)CCN(C2CCN(C(C)C)CC2)CC1,n,n,n,n,n,n
O=C(Nc1ccc2[nH]c(=O)[nH]c2c1)C(F)(F)F,n,n,n,n,n,n
Cc1cccc(-n2ncc3c(N4CCCc5ccccc54)ncnc32)c1,n,n,n,141,n,n
O=C(CN1C(=O)CCC1=O)Nc1nc(-c2ccc3ccccc3c2)cs1,n,n,n,138,n,n
C/C(=N\NC(=O)c1ccccc1F)c1ccc2c(c1)Nc1ccccc1S2,n,n,n,132,n,n
Nc1c(C(=O)Nc2ccccc2F)sc2nc(-c3ccco3)ccc12,n,n,n,n,n,140
SMILES,STAT3 act,NF-kB expr up,STAT3 inh,STAT1 activator,STAT1 blocker,APP 5'UTR act
Clc1ncnc2c1oc1ccccc12,134,n,n,142,n,n
O=C(/C=C/c1cccs1)c1cc(Cl)ccc1O,n,n,n,n,n,n
Cc1ccc(C)n1-c1c(C(=O)NN)cnn1-c1ccccc1,n,n,n,n,n,n
O=C(COc1ccc(F)cc1)c1ccc2c(c1)CCCC2,n,x,n,137,n,n
O=C(Nc1ccc2c(c1)OCO2)c1ccc2c(c1)OCO2,n,8,n,132,n,138
Cc1c(C(=O)Nc2cnccn2)oc2ccccc12,n,4.7,n,n,n,n
O=C(Nc1cc(C(F)(F)F)ccc1N1CCCCC1)c1ccco1,n,n,n,n,n,n
Cc1ccc(-c2cn3cccc(C)c3n2)cc1,n,7.7,n,n,n,154
c1csc(CNc2ncnc3sccc23)c1,n,x,66,n,n,n
O=C(Nc1ccc2oc(-c3ccccc3)nc2c1)c1cccs1,n,n,n,143,n,155
C/C(=N\N=C\c1ccccc1F)c1nnn(-c2nonc2N)c1C,n,n,n,142,n,n
Cn1ncc([N+](=O)[O-])c1C(=O)Nc1nccs1,n,n,n,n,n,n
N/C(=N\OC(=O)c1ccc(F)cc1)c1nonc1N,n,n,n,n,n,n
Brc1ccc(NCc2cccc3ccccc23)nc1,n,n,n,n,n,n
COc1ccc2cc3cc(C(=O)NCCCN4CCc5ccccc5C4)sc3nc2c1,n,3.7,n,135,n,n
Cc1cccc(-n2c(C)cc(/C=N\NC(=O)c3ccco3)c2C)c1,n,n,n,145,n,n
CCOc1cc(/C=C2/NC(=O)NC2=O)cc(Br)c1OCc1ccc(C(=O)O)cc1,n,n,n,n,n,n
CN(C)CCSc1nnc(-c2ccccc2)o1,n,n,n,n,n,n
COc1ccc(-c2ccc(-c3nnn(CC(C)=O)n3)cc2)cc1,n,n,n,132.6,n,n
CCC(CO)Nc1ncnc2c1cnn2-c1ccc(Cl)cc1 (configuration not stated),n,n,n,147,n,162
O=C(CCc1nnc(COc2ccccc2)o1)NC1(c2ccccc2)CC1,n,n,n,n,n,n
O=C(CSc1nnc(-c2ccco2)o1)c1ccc[nH]1,n,n,n,130,n,n
O=C(CN1CCc2ccccc21)NC(=O)NCc1ccco1,135,n,n,n,n,n
COCCn1c(C)cc(C(=O)COC(=O)c2ccc(NC(=O)CC#N)cc2)c1C,n,n,n,134,n,149
O=C(CCSCCC(=O)Nc1ccccc1F)Nc1ccccc1F,n,n,n,n,n,n
SMILES,STAT3 act,NF-kB expr up,STAT3 inh,STAT1 activator,STAT1 blocker,APP 5'UTR act
CC[n+]1c(/C=C2\C=C(C)CC(C)(C)C2)sc2ccccc21,n,n,50,n,n,n
CC(C)(C)c1ccc(OCC(O)CSc2ncn[nH]2)cc1 (configuration not stated),n,n,n,134,n,n
O=C(Nc1ccc(-c2nc3ccccc3o2)cc1)C1CCCO1 (configuration not stated),n,4.24,n,140.0,n,233.1
COc1cccc(C(=O)OCC(=O)Nc2cc(C)c(C)cc2[N+](=O)[O-])c1,n,n,n,n,n,x
COCCn1c(C)cc(C(=O)COC(=O)c2ccccc2Br)c1C,n,n,85,n,86,n
CN(C)CCNC(=S)Nc1ccc(-c2nc3ccccc3[nH]2)cc1,n,3.7,n,n,n,163
CSc1ccccc1-c1nnc(-c2ccccc2)o1,n,5.45,n,144.3,n,139.7
C/C(=N\Nc1cccc2cccnc12)c1ccc[nH]1,n,n,n,n,n,206

# Bioassay records deposited in PubChem BioAssay by several laboratories.
